Measured values taken from ChEMBL document CHEMBL1138658, “Novel 2-aminotetralin and 3-aminochroman derivatives as selective serotonin 5-HT7 receptor agonists and antagonists” (J Med Chem, 2004).

Columns and labels:
Rattus norvegicus = species on record: Rattus norvegicus; test: Inhibition of 3[H]8-OH--DPAT and [3H]5-HT binding to 5-hydroxytryptamine 1A receptor and 5-hydroxytryptamine 7 receptor in rat
Outline: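 Displacement binding with [3H]-8-OH-DPAT at 5-HT1A in rat hippocampal cells, and with [3H]-5-HT at rat 5-HT7 expressed in CHO or Sf9 cells.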

[1] = target: 5-hydroxytryptamine receptor 7 (Rattus norvegicus) (UniProt P32305); test: Stimulation of cAMP production in CHO cells expressing rat 5-hydroxytryptamine 7 receptor; format: functional, cell-based
Chain of 5-hydroxytryptamine receptor 7 (Rattus norvegicus) (P32305 whole entry): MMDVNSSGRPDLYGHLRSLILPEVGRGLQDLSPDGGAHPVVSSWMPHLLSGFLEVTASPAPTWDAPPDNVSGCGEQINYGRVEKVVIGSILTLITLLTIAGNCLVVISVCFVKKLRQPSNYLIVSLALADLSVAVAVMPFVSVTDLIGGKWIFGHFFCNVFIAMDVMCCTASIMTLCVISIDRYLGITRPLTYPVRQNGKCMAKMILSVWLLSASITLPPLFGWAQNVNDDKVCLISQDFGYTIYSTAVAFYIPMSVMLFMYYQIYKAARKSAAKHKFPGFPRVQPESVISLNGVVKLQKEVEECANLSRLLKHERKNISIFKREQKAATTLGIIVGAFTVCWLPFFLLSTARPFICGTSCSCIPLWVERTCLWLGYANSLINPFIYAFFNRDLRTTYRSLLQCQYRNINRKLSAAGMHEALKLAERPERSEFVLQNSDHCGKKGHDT
Outline: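 cAMP production in CHO cells expressing rat 5-HT7 receptor. Efficacy is expressed as percent of the 5-HT-stimulated production.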

[2] = target: 5-hydroxytryptamine receptor 7 (Rattus norvegicus, UniProt P32305); test: Inhibition of [3H]-5-HT binding to rat 5-hydroxytryptamine 7 receptor
Chain of 5-hydroxytryptamine receptor 7 (P32305 whole entry): as above
Outline: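 Rat 5-HT7 receptor expressed in CHO or Sf9 cells; [3H]-5-HT radioligand displacement.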

[3] = target: T1, 5-hydroxytryptamine receptor 1A (Rattus norvegicus, UniProt P19327); test: Inhibition of [3H]8-OH-DPAT binding to rat 5-hydroxytryptamine 1A receptor
T1 sequence (P19327 whole entry): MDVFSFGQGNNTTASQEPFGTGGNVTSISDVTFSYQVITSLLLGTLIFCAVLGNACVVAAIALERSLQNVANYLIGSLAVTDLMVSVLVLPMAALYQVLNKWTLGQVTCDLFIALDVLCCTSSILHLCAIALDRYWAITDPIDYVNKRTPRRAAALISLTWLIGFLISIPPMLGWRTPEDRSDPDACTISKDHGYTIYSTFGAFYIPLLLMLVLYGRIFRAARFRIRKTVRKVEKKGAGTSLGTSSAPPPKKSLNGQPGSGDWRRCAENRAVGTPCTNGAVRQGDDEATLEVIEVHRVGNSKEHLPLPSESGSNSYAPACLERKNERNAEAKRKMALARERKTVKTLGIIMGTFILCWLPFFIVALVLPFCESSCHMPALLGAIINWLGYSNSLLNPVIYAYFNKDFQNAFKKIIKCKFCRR
Outline: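 Radioligand [3H]-8-OH-DPAT; receptor source either CHO cells expressing human 5-HT1A or rat hippocampal cells.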

[4] = target: 5-hydroxytryptamine receptor 7 (Rattus norvegicus) (UniProt P32305); test: Stimulation of cAMP production in CHO cells expressing rat 5-hydroxytryptamine 7 receptor; Antagonist; format: functional, cell-based; details: filed as antagonist
Outline: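 Functional assay in CHO cells expressing rat 5-HT7 receptor, read as cAMP production. Efficacy is expressed as % of the cAMP production stimulated by 5-HT.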

[5] = target: D(2) dopamine receptor (Homo sapiens) (UniProt P14416); test: Inhibition of [3H]raclopride binding to Dopamine receptor D2A in human
Chain of D(2) dopamine receptor (Homo sapiens) (P14416 whole entry, looked up): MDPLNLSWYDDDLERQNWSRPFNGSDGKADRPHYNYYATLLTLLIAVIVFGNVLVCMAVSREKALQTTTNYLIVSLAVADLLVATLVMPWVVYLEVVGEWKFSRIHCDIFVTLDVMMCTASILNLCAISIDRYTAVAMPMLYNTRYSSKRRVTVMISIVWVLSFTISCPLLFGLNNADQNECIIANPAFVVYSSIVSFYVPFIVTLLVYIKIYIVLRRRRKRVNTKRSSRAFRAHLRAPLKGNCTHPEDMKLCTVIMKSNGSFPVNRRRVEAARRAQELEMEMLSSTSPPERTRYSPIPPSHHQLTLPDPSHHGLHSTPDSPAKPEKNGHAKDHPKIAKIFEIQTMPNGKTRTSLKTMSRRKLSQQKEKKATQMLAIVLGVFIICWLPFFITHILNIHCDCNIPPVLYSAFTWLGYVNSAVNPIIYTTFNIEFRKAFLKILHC

Q: What does the source list for `CCCN(CCC)[C@H]1COc2c(cccc2-c2c(OC)cccc2OC)C1`?
A: Ratio (Rattus norvegicus): 27; Efficacy [1]: 154%; Ki [2]: 6.44 nM; Ki [3]: 174 nM

Q: What does the source list for `O=S(=O)(c1ccc2c(c1)CC=C2)N1CCC[C@@H]1CCN1CCC(Oc2ccc(Cl)cc2)CC1`?
A: Ratio (Rattus norvegicus): 282; Efficacy [4]: Antagonist; Ki [2]: 1.99 nM; Ki [3]: 562 nM

Q: `O=C1c2ccccc2CCCN1CCN1CCC(n2c(=O)[nH]c3cc(F)ccc32)CC1` was tested. Which Ki [2] did it give?
A: The Ki was 2.24 nM.

Q: What about the Ki [3] of the same compound?
A: Its Ki is 479 nM.

Q: Which results are given for `CCCN(CCC)[C@H]1CCc2c(cccc2-c2ccc(OC)cc2)C1`?
A: Ratio (Rattus norvegicus): 0.12; Ki [2]: 12.4 nM; Ki [3]: 1.49 nM

Q: Which results are given for `CCCN(CCC)[C@@H]1COc2c(cccc2-c2ccccc2OC)C1`?
A: Ratio (Rattus norvegicus): 1.9; Ki [2]: 364 nM; Ki [3]: 680 nM; Ki [5]: 2110 nM

Q: For `COc1cccc(OC)c1-c1cccc2c1OC[C@H](N(C)C)C2`, which Ratio (Rattus norvegicus) is on record?
A: The Ratio was over 189.

Q: And the Efficacy [1]?
A: The Efficacy was 28%.

Q: And the Ki [2]?
A: Its Ki is 5.29 nM.

Q: And the Ki [3]?
A: The Ki was over 1000 nM.

Q: For `CCCN(CCC)[C@H]1CCc2c(cccc2-c2ccccc2OC)C1`, which Ratio (Rattus norvegicus) is on record?
A: The Ratio was 6.8.

Q: And the Efficacy [1]?
A: The Efficacy was 100%.

Q: And the Ki [2]?
A: Its Ki is 1.73 nM.

Q: And the Ki [3]?
A: Its Ki is 11.7 nM.

Q: Which results are given for `COc1cccc(OC)c1-c1cccc2c1CC[C@H](N)C2`?
A: Ratio (Rattus norvegicus): > 12.7; Ki [2]: 78.7 nM; Ki [3]: > 1000 nM

Q: Which Ratio (Rattus norvegicus) does the source give for `O=C1Nc2cccc3c2C1(CCCCN1CCc2sccc2C1)CCC3` (configuration not stated) here?
A: Its Ratio is 79.

Q: And the Efficacy [4]?
A: Its Efficacy is “Antagonist”.

Q: What about the Ki [2] of the same compound?
A: The Ki was 6.46 nM.

Q: And the Ki [3]?
A: The Ki was 513 nM.

Q: What does the source list for `CCCN(CCC)[C@H]1COc2c(cccc2-c2ccc(OC)cc2)C1`?
A: Efficacy [1]: 91%; Ki [2]: 12.6 nM; Ki [3]: 1.31 nM

Q: How did the Efficacy [4] turn out when `O=C1c2ccccc2CCCN1CCN1CCC(n2c(O)nc3cc(F)ccc32)CC1` was run?
A: Its Efficacy is “Antagonist”.

Q: What does the source list for `CCCN(CCC)[C@H]1CCc2c(cccc2-c2ccccc2)C1`?
A: Ratio (Rattus norvegicus): 0.26; Efficacy [1]: 100%; Ki [2]: 3.38 nM; Ki [3]: 0.87 nM

Q: Which results are given for `CCCN(CCC)[C@H]1COc2c(cccc2-c2ccccc2OC)C1`?
A: Ratio (Rattus norvegicus): 3.8; Efficacy [1]: 100%; Ki [2]: 2.7 nM; Ki [3]: 10.3 nM; Ki [5]: 512 nM

Q: With `Cc1cccc(C#N)c1-c1cccc2c1-c1cccc3c1[C@@H](C2)N(C)CC3` as the compound, how does the Ratio (Rattus norvegicus) read?
A: Its Ratio is 37.

Q: And the Efficacy [4]?
A: Its Efficacy is “Antagonist”.

Q: What about the Ki [3] of the same compound?
A: Its Ki is 142 nM.

Q: What about the Ki [5] of the same compound?
A: The Ki was 498 nM.

Q: Which results are given for `CCCN(CCC)[C@H]1COc2c(cccc2-c2ccccc2)C1`?
A: Efficacy [1]: 100%; Ki [2]: 2.92 nM; Ki [3]: 1.23 nM
